DENV2 CPE rescue – inhibitors of DENV2 cytopathic effect, primary screen, cell-based, plate reader, single concentration | CPE inhibition, % at 9.99 µM | 350,000 compounds, 1.7% hits | DENV2-infected cells, cytopathic effect rescue; in the data active = CPE inhibition above about 20%, passing the limit was not always enough; tested in BHK-21 cells;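 note: 0% = median of neutral control wells and 100% = median of positive control wells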
S100A4 MyoIIA – inhibitors of S100A4-myosin IIA peptide binding, primary screen, biochemical, fluorescence polarization, TAMRA-MyoIIA peptide; inhibition, % at 10.7 µM; 360,000 compounds, 0.14% hits;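 active = mean inhibition of at least 70% across replicates, with every replicate also reaching that level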
Target sequence (P26447 whole entry, looked up): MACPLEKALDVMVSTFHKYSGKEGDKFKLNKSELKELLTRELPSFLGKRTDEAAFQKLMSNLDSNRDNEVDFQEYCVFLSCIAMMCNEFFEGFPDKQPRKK
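Material: S100A4 monomer protein | Medium: HEPES pH 7.2 with CaCl2, KCl, NaCl, DTT, Triton | Reagent: Labelled myosin peptide probe, 5 nM | Doses: One dose per compound | Times: 5 min incubation before reading | Benchmarks: Neutral control DMSO, positive control TFP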
CAL PDZ FP-1 – CAL PDZ peptide-binding inhibitors, primary screen, biochemical, fluorescence polarization, Cer-tagged CAL PDZ, HTS | purified CAL PDZ, TMR-peptide fluorescence polarization, 1 h | inhibition, % at 20 µM | 330,000 compounds, 0.02% hits | AID 504414, 2011;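 active = highest replicate inhibition of at least 40%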;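 note: plate controls were DMSO neutral control wells for no effect and unlabeled competitor peptide control wells for full effect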
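material = purified tagged CAL PDZ domain construct (CerCALP) | compound dosing = 20 µM, one dose | times = 1 h at RT | measured by = fluorescence polarization from S- and P-plane intensities, G-factor corrected | read-out = inhibition from polarization loss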
ERAP1 inh – human ERAP1 aminopeptidase inhibitors, primary screen, biochemical, single point, plate reader; Endoplasmic reticulum aminopeptidase 1 (Homo sapiens), Q9NZ08; recombinant ERAP1, Leu-AMC fluorescence, 60 min; inhibition, % at 10.7 µM; 340,000 compounds, 0.15% hits; AID 652197, 2013;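 active = mean replicate inhibition of at least 30%, or all replicates individually reaching that 30% level; inactive = mean below 30% and not every replicate reaching it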;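 note: 0% = neutral control wells and 100% = L-leucinethiol positive control wells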
CAL PDZ FP-2 – untagged CAL PDZ binding inhibitors, primary screen, biochemical, fluorescence polarization, HTS | Golgi-associated PDZ and coiled-coil motif-containing protein (Homo sapiens), Q9HD26 | purified CAL PDZ, TMR-peptide fluorescence polarization, 1 h | inhibition, % at 24.9 µM | 300,000 compounds, 0.92% hits | AID 602252, 2012;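 active = mean inhibition of at least 30% with at least half of replicates also reaching 30%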;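 note: 0% = DMSO neutral control and 100% = excess unlabeled competitor peptide PRC23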
SIRT5 block – SIRT5 desuccinylase inhibitors, primary screen, biochemical, fluorescence imaging, single point, set 5; inhibition, % at 15 µM; AID 652115, 2013; 330,000 compounds, 1.1% hits; NAD-dependent protein deacylase sirtuin-5, mitochondrial (Homo sapiens), Q9NXA8; Purified SirT5, succinyl-peptide AMC, trypsin-coupled fluorescence; in the data active = inhibition above about 15%
Target sequence (Q9NXA8 whole entry, looked up): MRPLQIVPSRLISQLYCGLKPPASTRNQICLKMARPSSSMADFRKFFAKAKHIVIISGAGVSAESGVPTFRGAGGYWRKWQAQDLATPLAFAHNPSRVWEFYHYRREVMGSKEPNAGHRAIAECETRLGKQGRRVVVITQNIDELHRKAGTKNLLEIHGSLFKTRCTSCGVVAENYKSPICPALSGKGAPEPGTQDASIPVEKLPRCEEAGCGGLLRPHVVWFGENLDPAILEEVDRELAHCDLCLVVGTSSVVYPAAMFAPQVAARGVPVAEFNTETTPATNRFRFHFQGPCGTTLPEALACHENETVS
* marks the source's active call; other numbers are inactive results; ? = inconclusive; . = no result shown; + = active, no number. Shown are actives, neighbours in structure and some others; about 2.9% of the full set was active somewhere.

SMILES	DENV2 CPE rescue	S100A4 MyoIIA	CAL PDZ FP-1	ERAP1 inh	CAL PDZ FP-2	SIRT5 block
Cc1noc(C)c1NC(=O)N(C)C[C@H]1OCCCC[C@@H](C)Oc2ccc(NC(=O)Nc3ccc(C(F)(F)F)cc3)cc2C(=O)N([C@H](C)CO)C[C@@H]1C	11	2	.	-2	.	17*
COc1ccccc1NC(=O)c1cc[n+](C)cc1	-1	-3	15	103*	-8	0
CC[n+]1c(-c2ccc(C)cc2)csc1Nc1c(C)n(C)n(-c2ccccc2)c1=O	1	4	0	9	-2	-6
CC1=C(C(=O)N2CCOCC2)CC(CC(=O)NCCCN(C)C)C(=O)N1CCC1=CCCCC1 (stereo unspecified)	-2	-3	.	.	.	0
COc1ccc(Br)cc1CN(C)C(=O)c1ccncc1	?	-1	0	-1	+	-1
COc1cc(C(=O)NCC2(N(C)C)CCCCC2)ccc1OCc1ccccc1	5	-1	-5	-4	-1	65*
COc1ccc(CN(C)C[C@@H]2Oc3c(NS(=O)(=O)c4ccc(C)cc4)cccc3C(=O)N([C@@H](C)CO)C[C@@H]2C)cc1	-6	-5	.	1	.	-3
C[C@H]1CN([C@@H](C)CO)S(=O)(=O)c2ccc(Br)cc2O[C@H]1CN(C)CC1CC1	4	-12	.	-2	.	-14
CNC(=O)c1cn(-c2ccc(Cl)cc2)c(=O)c2ccccc12	-2	-2	.	-1	48*	3
CC(C)(C)NC(=S)N1CCC(C(=O)c2ccc(Cl)cc2)CC1	21*	0	-1	0	-3	2
COc1ccc2c3c(n(C)c2c1)[C@@H](CO)N(C(C)=O)CC31CCN(C(=O)c2cnccn2)CC1	23*	-1	.	-3	.	-3
CC(C)C1C(=O)N(Cc2cn(Cc3ccco3)nn2)CCS(=O)(=O)N1Cc1ccc(-c2ccc(F)cc2)cc1 (stereo unspecified)	13	19	.	.	.	25*
Cc1oc(-c2ccccc2Cl)nc1CSCC(=O)NC1CC1	.	.	0	.	0	.
CC(C)CC#Cc1cnc2c(c1)C(=O)N([C@@H](C)CO)C[C@H](C)[C@@H](CN(C)C(=O)c1cccnc1)O2	-4	5	.	-5	.	-4
C[C@@H]1CN([C@H](C)CO)C(=O)c2cc(NS(=O)(=O)c3cn(C)cn3)ccc2O[C@@H](C)CCCCO[C@@H]1CN(C)CC1CC1	-2	13	.	2	.	9
COc1ccc(Nc2nc3ccccc3nc2NS(=O)(=O)c2cccs2)cc1	.	.	-2	.	48*	.
COc1ccc(CCNC(=O)CN2C(=O)NC3(CCCCC3)C2=O)cc1	1	-2	1	-1	-5	-1
CCCNC(=O)Nc1ccc2c(c1)C(=O)N(C)[C@@H]1CC[C@@H](CC(=O)NCc3ccccc3)O[C@@H]1CO2	56*	8	.	1	.	-4
COc1ccc(S(=O)(=O)N(C)C[C@@H]2Oc3c(NC(=O)CCCCCC(=O)Nc4ccccc4N)cccc3C(=O)N([C@@H](C)CO)C[C@H]2C)cc1	8	0	.	1	.	1
ClC(CCN1CCN(Cc2ccccc2)CC1)c1ccccc1 (stereo unspecified)	31*	-5	-1	-3	-4	-3
CCN(Cc1ccccc1)c1ccccc1	37*	-3	2	6	-18	.
COc1ccccc1C(=O)Nc1ccc2c(c1)nc(CN1CCCCC1)n2C	-4	6	-1	0	71*	-9
COc1ccc(NC(=O)Nc2nnc(C(C)(C)C)s2)cc1	-1	3	-1	1	47*	-6
C=CCn1cnnc1SCC(=O)N(C)CC1COc2ccccc2O1 (stereo unspecified)	4	-2	0	-6	48*	-5
CN1C(=O)c2cc(NS(=O)(=O)c3ccc(Cl)cc3)ccc2OC[C@H]2O[C@@H](CC(=O)N3CCc4ccccc4C3)CC[C@@H]21	-3	-3	.	1	.	16*
SMILES	DENV2 CPE rescue	S100A4 MyoIIA	CAL PDZ FP-1	ERAP1 inh	CAL PDZ FP-2	SIRT5 block
COCC#Cc1ccc([C@@H]2[C@@H](CO)N3C(=O)CN(C(=O)Nc4ccccc4F)C[C@@H]23)cc1	0	-2	.	-1	.	2
CCC(=O)Nc1ccc2c(c1)OC[C@H](C)N(Cc1ccncc1)C[C@@H](C)[C@@H](OC)CN(C)C2=O	?	-5	.	-6	.	3
Cc1ccccc1-c1ccc([C@@H]2[C@H]3CN(C(=O)Nc4ccccc4)CCCCN3[C@H]2CO)cc1	61*	-2	.	0	.	-12
O=C(C[C@H]1CC[C@@H]2[C@H](COC[C@@H](O)CN2C(=O)c2ccc(F)cc2)O1)Nc1ccc(-c2ccccc2)cc1	3	-25	.	1	.	.
C[C@H](CO)N1C[C@H](C)[C@H](CN(C)S(=O)(=O)c2cccs2)Oc2ccc(NC(=O)Nc3ccccc3)cc2CC1=O	-6	-9	.	-2	.	-4
CCCN(CCC)C(=O)Cc1ccc(F)cc1	.	3	-2	-1	-8	.
COc1ccc(S(=O)(=O)Nc2ccc3c(c2)C(=O)N([C@H](C)CO)C[C@@H](C)[C@@H](CN(C)C(=O)NC(C)C)OCCCC[C@H](C)O3)cc1	-3	-14	.	-1	.	0
CN(C)C(=O)C[C@H]1C[C@H]2c3cc(NC(=O)NC4CCCC4)ccc3O[C@H]2[C@@H](CO)O1	0	11	.	2	.	5
C[C@@H]1CN([C@@H](C)CO)C(=O)c2cccc(NC(=O)CCCCCC(=O)Nc3ccccc3N)c2O[C@@H]1CN(C)S(=O)(=O)c1ccccc1	10	-6	.	3	.	.
COc1ccc(S(=O)(=O)N(C)C[C@@H]2Oc3ncc(C#CCN(C)C)cc3C(=O)N([C@H](C)CO)C[C@@H]2C)cc1	8	-3	.	-2	.	21*
CSc1ccc(S(=O)(=O)NC2CC3CCC2C3)cc1 (stereo unspecified)	37*	-5	2	4	-2	1
CC(=O)N(/C=C1\SC(=S)N(c2ccccc2)C1=O)c1ccccc1	1	4	-2	.	35*	-3

Screens from PubChem BioAssay.
